According to ChEMBL document CHEMBL3526119, “Effect of the CYP2C8 genotype on the pharmacokinetics and pharmacodynamics of repaglinide” (Drug Metab Dispos, 2011):

Tests used:
Type in all cases: ADME, organism-based
Conditions in all cases: in vivo
[1] = Oral clearance in healthy white human with CYP2C8*1/*1 genotype at 2 mg, po
Outline: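 Repaglinide was assayed by LC-MS/MS with diclofenac internal standard (LLOQ 0.098 µg/L). Noncompartmental analysis gave AUC by linear/log-linear trapezoidal rule extrapolated to infinity. Weight-adjusted oral clearance = dose/(AUC × body weight).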

[2] = Cmax in healthy white human with SLCO1B1 521CC/CYP2C8*1/*3 combined genotype at 2 mg, po; set-up: dose 2 mg, route oral
Outline: (§1)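 Healthy Caucasians genotyped for CYP2C8*3 and SLCO1B1 521T>C were given a single oral 2 mg dose of repaglinide, and alcohol, caffeine and grapefruit were withheld. Plasma was sampled before dosing and at 15 times from 0.25 to 24 h. Drug was measured by LC-MS/MS against diclofenac internal standard, linear 0.098–79.139 µg/L. Noncompartmental analysis: Cmax taken as observed; AUC by linear/log-linear trapezoidal rule extrapolated to infinity.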

[3] = Cmax in healthy white human at 2 mg, po; set-up: dose 2 mg, route oral; outline: as §1

CL/F [1]: 7.5 mL/min/kg
Cmax [2]: 17.7 ng/mL
Cmax [3]: 52.8 ng/mL
Structure (SMILES): CCOc1cc(CC(=O)N[C@@H](CC(C)C)c2ccccc2N2CCCCC2)ccc1C(=O)O [REPAGLINIDE]
